The record followed here is ChEMBL document CHEMBL1128732, “Synthesis and anticonvulsant activity of N-benzylpyrrolo[2,3-d]-, -pyrazolo[3,4-d]-, and -triazolo[4,5-d]pyrimidines: imidazole ring-modified analogues of 9-(2-fluorobenzyl)-6-(methylamino)-9H-purine” (J Med Chem, 1995).

In data set [1] the test system is Rattus norvegicus. Briefly: The compound was tested for anticonvulsant activity against maximal electroshock-induced seizures after intraperitoneal administration in rats. The format is functional. The method, boiled down: (§1)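 Male Wistar rats (Charles River) challenged with maximal electroshock. ED50 is the dose protecting 50% of animals against the hind limb extensor component, calculated by the Miller–Tainter method. With standard error: at least 12 animals per dose level, four doses per compound. Without standard error: three doses, six animals per point. Some compounds were given as the hydrochloride.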

The test system of data set [2] is Rattus norvegicus. Briefly: The compound was tested for anticonvulsant activity against maximal electroshock-induced seizures after peroral administration in rats. The format is functional. The method, boiled down: as §1
Data set [3] can be described thus: Partition coefficient (logP). The format is physicochemical. The following applies: octanol/water. A digest of the protocol: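 Octanol–water partition measured with a carbonate-buffered aqueous phase adjusted to pH 10.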
A short description of data set [4]: pKa value of the compound. The format is physicochemical.

The structures appear in SMILES notation. Some results are limits rather than exact numbers.

`Nc1ncnc2c1cnn2Cc1ccccc1` returned an ED50 in the data set with Rattus norvegicus [1] (Rattus norvegicus, ip) above 25 mg/kg.

`CN(C)c1ncnc2c1ccn2Cc1ccccc1F`: the values for the ED50 with Rattus norvegicus [1] and in the data set with Rattus norvegicus [2] were 11 mg/kg and 12 mg/kg, respectively.

As for `CNc1ncnc2c1cnn2Cc1ccccc1`, the ED50 with Rattus norvegicus [1] (Rattus norvegicus, ip) was found to be 7 mg/kg; in the data set with Rattus norvegicus [2] (Rattus norvegicus, po) it was 15 mg/kg.

In turn, `CNc1ncnc2c1nnn2Cc1ccccc1F` returned a logP in data set [3] of 2.05. Also, the pKa in data set [4] was found to be 2.49. The ED50 with Rattus norvegicus [1] (Rattus norvegicus, ip) is 3 mg/kg; in the data set with Rattus norvegicus [2] (Rattus norvegicus, po), 8 mg/kg.

With `Nc1ncnc2c1cnn2Cc1ccccc1F`, the 50% effective dose (ED50) with Rattus norvegicus [1] (Rattus norvegicus, ip) amounted to 8 mg/kg; in the data set on Rattus norvegicus [2] (Rattus norvegicus, po) it was 14 mg/kg.

Molecule `c1ccc(Cn2ccc3c(NC4CC4)ncnc32)cc1` showed an ED50 in the data set with Rattus norvegicus [1] (Rattus norvegicus, ip) of 36 mg/kg.

Regarding `Fc1ccccc1Cn1ccc2c(NC3CC3)ncnc21`, the ED50 in the data set on Rattus norvegicus [1] (Rattus norvegicus, ip) is above 50 mg/kg.

As for `CNc1ncnc2c1cnn2Cc1ccccc1F`, the logP in data set [3] was 1.94. For the same molecule, the pKa in data set [4] came to 4.4. The ED50 in the data set with Rattus norvegicus [1] (Rattus norvegicus, ip) was determined as 6 mg/kg; with Rattus norvegicus [2] (Rattus norvegicus, po) it was 8 mg/kg.

As for `CNc1ncnc2c1ccn2Cc1ccccc1F`, the logP in data set [3] stood at 2.11. Besides, the pKa in data set [4] amounted to 5.56. For the same molecule, the ED50 in the data set with Rattus norvegicus [1] (Rattus norvegicus, ip) stood at 6 mg/kg; in the data set with Rattus norvegicus [2] (Rattus norvegicus, po), 12 mg/kg.

`Nc1ncnc2c1nnn2Cc1ccccc1F` gave an ED50 in the data set on Rattus norvegicus [1] (Rattus norvegicus, ip) above 25 mg/kg.

Molecule `CN(C)c1ncnc2c1ccn2Cc1ccccc1` registered an ED50 in the data set on Rattus norvegicus [1] of 15 mg/kg.

In the case of `Nc1ncnc2c1ncn2Cc1ccccc1F`, the 50% effective dose (ED50) with Rattus norvegicus [1] was found to be 4.5 mg/kg; in the data set on Rattus norvegicus [2], 12 mg/kg.

Regarding `CNc1ncnc2c1ncn2Cc1ccccc1F` [BW-A78U], the results for the 50% effective dose (ED50) in the data set on Rattus norvegicus [1] and with Rattus norvegicus [2] were 1.7 mg/kg and 2.5 mg/kg, respectively.

As to `O=C1NC(=O)C(c2ccccc2)(c2ccccc2)N1` [PHENYTOIN], the 50% effective dose (ED50) in the data set with Rattus norvegicus [1] is 10 mg/kg; with Rattus norvegicus [2], 20 mg/kg.
